Active and inactive are the calls of the source. The calls are words filed in the database; no cut-off is given here.
Legend:
Format in all cases: functional, organism-based
[1] = tested on: Toxoplasma gondii; assay: Antiparasitic activity against artemisinin-resistant Toxoplasma gondii KN200-1 infected in HFF cells after 72 hrs by beta-galactosidase reporter gene assay
Procedure, shortened: (§1)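 Tachyzoites inoculated into HFF monolayers, quadruplicate wells per sample; compounds 10 nM to 100 μM for 3 days at 37°C. Monolayers lysed 10 min at 50°C (HEPES pH 8.0, Triton X-100, DTT), then phosphate buffer pH 7.3 added, chlorophenol red-β-D-galactopyranoside substrate, A570 read.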

[2] = tested on: Toxoplasma gondii; assay: Antiparasitic activity against Toxoplasma gondii ATCC 50839 infected in HFF cells after 72 hrs by beta-galactosidase reporter gene assay; procedure, shortened: as §1
[3] = tested on: Toxoplasma gondii; assay: Increase in intracellular calcium level in artemisinin-resistant Toxoplasma gondii STL500-10A at 20 uM by fura-2-AM dye based fluorimetric method
Procedure, shortened: (§2)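 Freshly harvested tachyzoites loaded with 5.2 μM fura-2-AM in HEPES-buffered saline pH 7.4 plus 1.5% sucrose, 30 min at 26°C, washed; 2×10^7 cells/ml, room temperature, no extracellular calcium (1 mM EGTA). Excitation 340/380 nm, emission 510 nm; [Ca2+]i calibrated with Ca2+-EGTA buffers after background subtraction; three independent experiments.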

[4] = tested on: Toxoplasma gondii; assay: Increase in intracellular calcium level in artemisinin-resistant Toxoplasma gondii KN200-6 at 20 uM by fura-2-AM dye based fluorimetric method; procedure, shortened: as §2
[5] = tested on: Toxoplasma gondii; assay: Antiparasitic activity against artemisinin-resistant Toxoplasma gondii KN200-6 infected in HFF cells after 72 hrs by beta-galactosidase reporter gene assay; procedure, shortened: as §1
[6] = tested on: Toxoplasma gondii; assay: Induction of […] MIC2 protein secretion in artemisinin-resistant Toxoplasma gondii A2
[7] = tested on: Toxoplasma gondii; assay: Increase in intracellular calcium level in Toxoplasma gondii ATCC 50839 at 20 uM by fura-2-AM dye based fluorimetric method; procedure, shortened: as §2
[8] = tested on: Toxoplasma gondii; assay: Antiparasitic activity against artemisinin-resistant Toxoplasma gondii STL500-10A infected in HFF cells after 72 hrs by beta-galactosidase reporter gene assay; procedure, shortened: as §1
[9] = tested on: Toxoplasma gondii; assay: Increase in intracellular calcium level in artemisinin-resistant Toxoplasma gondii KN200-1 at 20 uM by fura-2-AM dye based fluorimetric method; procedure, shortened: as §2
[10] = tested on: Toxoplasma gondii; assay: Induction of […] MIC2 protein secretion in artemisinin-resistant Toxoplasma gondii KN200-1 at 10 uM treated for 10 mins by Western blot
Procedure, shortened: (§3)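 Freshly egressed parasites in DMEM/HEPES with 3% FBS, treated 10 min at 18°C (1% ethanol vehicle), then 2 min at 37°C to secrete, chilled, centrifuged at 400 × g. Supernatant and pellet resolved by 15% SDS-PAGE, Western blotted with rabbit anti-MIC2 (1:10,000) and anti-β-galactosidase (1:300) antibodies.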

[11] = tested on: Toxoplasma gondii; assay: Induction of […] MIC2 protein secretion in artemisinin-resistant Toxoplasma gondii KN200-6 at 10 uM treated for 10 mins by Western blot; procedure, shortened: as §3
[12] = tested on: Toxoplasma gondii; assay: Increase in intracellular calcium level in artemisinin-resistant Toxoplasma gondii STL500-10A at 1 uM by fura-2-AM dye based fluorimetric method in presence of extracellular calcium
Procedure, shortened: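 Freshly harvested tachyzoites loaded with 5.2 μM fura-2-AM in HEPES-buffered saline pH 7.4 plus 1.5% sucrose, 30 min at 26°C, washed; 2×10^7 cells/ml, room temperature, 1 mM extracellular CaCl2. 340/380 nm excitation ratio, 510 nm emission; [Ca2+]i calibrated with Ca2+-EGTA buffers; three independent experiments.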

[13] = tested on: Toxoplasma gondii; assay: Induction of […] MIC2 protein secretion in Toxoplasma gondii ATCC 50839 at 10 uM treated for 10 mins by Western blot; procedure, shortened: as §3
[14] = tested on: Toxoplasma gondii; assay: Increase in intracellular calcium level in artemisinin-resistant Toxoplasma gondii KN200-1 at 1 uM by fura-2-AM dye based fluorimetric method; procedure, shortened: as §2
[15] = tested on: Toxoplasma gondii; assay: Increase in intracellular calcium level in artemisinin-resistant Toxoplasma gondii STL500-10A at 1 uM by fura-2-AM dye based fluorimetric method; procedure, shortened: as §2
[16] = tested on: Toxoplasma gondii; assay: Induction of […] MIC2 protein secretion in artemisinin-resistant Toxoplasma gondii STL500-10A at 10 uM treated for 10 mins by Western blot; procedure, shortened: as §3
[17] = tested on: Toxoplasma gondii; assay: Increase in intracellular calcium level in Toxoplasma gondii ATCC 50839 at 1 uM by fura-2-AM dye based fluorimetric method; procedure, shortened: as §2
[18] = tested on: Toxoplasma gondii; assay: Increase in intracellular calcium level in artemisinin-resistant Toxoplasma gondii KN200-6 at 1 uM by fura-2-AM dye based fluorimetric method; procedure, shortened: as §2
[19] = Toxoplasma gondii, KN200-1, HFF, 72 h, read-out: EC50
[20] = Toxoplasma gondii, ATCC 50839, HFF, 72 h, read-out: EC50
[21] = Toxoplasma gondii, KN200-6, HFF, 72 h, read-out: EC50
[22] = Toxoplasma gondii, STL500-10A, HFF, 72 h, read-out: EC50

C[C@@H]1CC[C@H]2[C@@H](C)C(=O)O[C@@H]3O[C@@]4(C)CC[C@@H]1[C@]32OO4 [ARTEMISININ]
EC90 ([1]; Toxoplasma gondii, KN200-1, HFF, 72 h): 6850 nM | EC50 [1, 19]: 1730 nM | EC90 ([2]; Toxoplasma gondii, ATCC 50839, HFF, 72 h): 1240 nM | EC50 [2, 20]: 800 nM | Activity [3]: Active | Activity [4]: Active | EC90 ([5]; Toxoplasma gondii, KN200-6, HFF, 72 h): 8550 nM | EC50 [5, 21]: 1510 nM | Activity [6]: inactive | Activity [7]: Active | EC90 ([8]; Toxoplasma gondii, STL500-10A, HFF, 72 h): 4770 nM | EC50 [8, 22]: 1800 nM | Activity [9]: Active

C[C@H]1[C@H](N2CCS(=O)(=O)CC2)O[C@@H]2O[C@@]3(C)CC[C@H]4[C@H](C)CC[C@@H]1[C@@]24OO3 [ARTEMIFONE]
EC50 [2, 20]: 30 nM

C/C=C(/C)C(=O)O[C@H]1C(C)=C2[C@H]([C@@H]1OC(=O)CCCCCCC)[C@@](C)(OC(C)=O)C[C@H](OC(=O)CCC)[C@@]1(O)[C@H]2OC(=O)[C@@]1(C)O
Activity [10]: Active | Activity [11]: Active | Activity [12]: Active | Activity [6]: Active | Activity [13]: Active | Activity [14]: Active | Activity [15]: Active | Activity [16]: Active | Activity [17]: Active | Activity [18]: Active

O=c1[nH]c(=O)n([C@H]2C[C@H](O)[C@@H](CO)O2)cc1F [FLOXURIDINE]
EC50 [1, 19]: 1130 nM | EC50 [2, 20]: 910 nM | EC50 [5, 21]: 1190 nM | EC50 [8, 22]: 960 nM

CCc1nc(N)nc(N)c1-c1ccc(Cl)cc1 [PYRIMETHAMINE]
EC50 [1, 19]: 290 nM | EC50 [2, 20]: 210 nM | EC50 [5, 21]: 270 nM | EC50 [8, 22]: 240 nM

C[C@@H]1CC[C@H]2[C@H](C)CO[C@@H]3O[C@@]4(C)CC[C@@H]1[C@]32OO4 [9-EPI-10-DEOXOARTEMISININ]
EC50 ([1]; hff): Active | EC50 ([5]; hff): Active | EC50 ([8]; hff): Active

C[C@@H]1CC[C@H]2[C@@H](C)C(=O)O[C@@H]3O[C@@]4(C)CC[C@@H]1[C@]32O4 [DEOXYARTEMISININ]
EC50 ([1]; hff): Not Active | EC50 ([2]; hff): Not Active | EC50 ([5]; hff): Not Active | EC50 ([8]; hff): Not Active

— ChEMBL document CHEMBL1137631, “Artemisinin-resistant mutants of Toxoplasma gondii have altered calcium homeostasis” (Antimicrob Agents Chemother, 2007)
